Measurements: ChEMBL document CHEMBL1131143, “Predictive models for GABAA/benzodiazepine receptor subtypes: studies of quantitative structure-activity relationships for imidazobenzodiazepines at five recombinant GABAA/benzodiazepine receptor subtypes [alphaxbeta3gamma2 (x = 1-3, 5, and 6)] via comparative molecular field analysis” (J Med Chem, 1998)

Tests used:
Type in all cases: protein-complex assay
[1] = target: T1, GABA-A receptor; alpha-3/beta-3/gamma-2 (Homo sapiens, UniProt P18507+P28472+P34903); assay: Binding affinity against alpha-3-beta-3-gamma-2 GABAA/BzR receptor subtype.
T1 sequence (P18507 whole entry): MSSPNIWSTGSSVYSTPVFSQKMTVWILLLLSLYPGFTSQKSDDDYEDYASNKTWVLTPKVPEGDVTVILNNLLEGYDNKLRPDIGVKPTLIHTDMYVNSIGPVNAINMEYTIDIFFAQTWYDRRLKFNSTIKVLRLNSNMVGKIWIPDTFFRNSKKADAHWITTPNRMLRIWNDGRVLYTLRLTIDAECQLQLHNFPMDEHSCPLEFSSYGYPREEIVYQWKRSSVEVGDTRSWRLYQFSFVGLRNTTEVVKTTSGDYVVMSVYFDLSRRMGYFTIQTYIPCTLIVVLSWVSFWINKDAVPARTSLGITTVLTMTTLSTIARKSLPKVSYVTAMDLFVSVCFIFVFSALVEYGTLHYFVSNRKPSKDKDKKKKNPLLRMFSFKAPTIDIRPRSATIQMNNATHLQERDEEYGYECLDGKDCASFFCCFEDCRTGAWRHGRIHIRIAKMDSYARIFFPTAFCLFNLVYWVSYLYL
T1 sequence (P28472 whole entry): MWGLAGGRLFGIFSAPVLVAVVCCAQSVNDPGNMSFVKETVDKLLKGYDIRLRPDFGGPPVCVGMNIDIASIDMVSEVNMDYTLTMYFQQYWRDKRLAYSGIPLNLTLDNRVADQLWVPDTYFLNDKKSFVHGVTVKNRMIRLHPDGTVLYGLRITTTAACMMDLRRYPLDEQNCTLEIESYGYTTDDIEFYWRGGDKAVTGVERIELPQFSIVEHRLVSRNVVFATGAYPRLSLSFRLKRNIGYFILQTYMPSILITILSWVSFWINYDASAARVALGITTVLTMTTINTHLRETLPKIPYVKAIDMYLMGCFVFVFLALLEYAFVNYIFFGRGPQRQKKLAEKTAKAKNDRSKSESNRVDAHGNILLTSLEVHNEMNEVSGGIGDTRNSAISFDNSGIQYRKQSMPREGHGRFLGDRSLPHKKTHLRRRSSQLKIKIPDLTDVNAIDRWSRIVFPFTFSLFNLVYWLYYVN
T1 sequence (P34903 whole entry): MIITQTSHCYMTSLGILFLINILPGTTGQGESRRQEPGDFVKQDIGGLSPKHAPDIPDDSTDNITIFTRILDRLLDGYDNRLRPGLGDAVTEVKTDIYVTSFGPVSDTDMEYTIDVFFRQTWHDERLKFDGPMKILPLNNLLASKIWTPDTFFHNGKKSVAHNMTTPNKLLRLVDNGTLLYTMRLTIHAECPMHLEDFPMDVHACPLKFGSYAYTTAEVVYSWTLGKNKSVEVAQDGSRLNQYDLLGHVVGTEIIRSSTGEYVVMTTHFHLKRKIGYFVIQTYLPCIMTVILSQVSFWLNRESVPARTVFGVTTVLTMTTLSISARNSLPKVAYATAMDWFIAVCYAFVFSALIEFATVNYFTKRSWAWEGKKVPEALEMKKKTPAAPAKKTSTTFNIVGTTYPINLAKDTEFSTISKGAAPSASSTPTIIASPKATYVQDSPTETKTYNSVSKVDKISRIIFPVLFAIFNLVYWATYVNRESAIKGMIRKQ

[2] = target: T2, GABA-A receptor; alpha-5/beta-3/gamma-2 (Homo sapiens, UniProt P18507+P28472+P31644); assay: Binding affinity for Gamma-aminobutyric acid A receptor alpha-5-beta-3-gamma-2
T2 sequence (P18507 whole entry): T1 sequence (P18507 whole entry)
T2 sequence (P28472 whole entry): T1 sequence (P28472 whole entry)
T2 sequence (P31644 whole entry): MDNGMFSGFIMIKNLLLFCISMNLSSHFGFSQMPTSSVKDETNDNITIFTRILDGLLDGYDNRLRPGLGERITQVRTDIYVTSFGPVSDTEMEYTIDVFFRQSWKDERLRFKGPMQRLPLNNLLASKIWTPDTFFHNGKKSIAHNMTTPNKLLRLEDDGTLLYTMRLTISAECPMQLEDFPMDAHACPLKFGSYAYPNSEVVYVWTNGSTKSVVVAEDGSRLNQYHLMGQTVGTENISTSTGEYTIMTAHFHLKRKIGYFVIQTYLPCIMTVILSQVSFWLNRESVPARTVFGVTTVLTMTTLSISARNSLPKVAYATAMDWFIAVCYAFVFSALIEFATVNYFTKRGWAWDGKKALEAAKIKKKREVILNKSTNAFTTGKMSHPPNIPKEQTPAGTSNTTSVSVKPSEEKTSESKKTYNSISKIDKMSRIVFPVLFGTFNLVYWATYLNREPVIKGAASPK

[3] = target: GABA-A receptor; alpha-1/beta-3/gamma-2 (Homo sapiens) (UniProt P14867+P18507+P28472); assay: It is the ratio of Ki value for alpha-1-beta-3-gamma-2 to that of alpha-5-beta-3-gamma-2
[4] = target: T3, GABA-A receptor; alpha-2/beta-3/gamma-2 (Homo sapiens, UniProt P18507+P28472+P47869); assay: Binding affinity tested against alpha-2-beta-3-gamma-2 GABAA/BzR receptor subtype.
T3 sequence (P18507 whole entry): T1 sequence (P18507 whole entry)
T3 sequence (P28472 whole entry): T1 sequence (P28472 whole entry)
T3 sequence (P47869 whole entry): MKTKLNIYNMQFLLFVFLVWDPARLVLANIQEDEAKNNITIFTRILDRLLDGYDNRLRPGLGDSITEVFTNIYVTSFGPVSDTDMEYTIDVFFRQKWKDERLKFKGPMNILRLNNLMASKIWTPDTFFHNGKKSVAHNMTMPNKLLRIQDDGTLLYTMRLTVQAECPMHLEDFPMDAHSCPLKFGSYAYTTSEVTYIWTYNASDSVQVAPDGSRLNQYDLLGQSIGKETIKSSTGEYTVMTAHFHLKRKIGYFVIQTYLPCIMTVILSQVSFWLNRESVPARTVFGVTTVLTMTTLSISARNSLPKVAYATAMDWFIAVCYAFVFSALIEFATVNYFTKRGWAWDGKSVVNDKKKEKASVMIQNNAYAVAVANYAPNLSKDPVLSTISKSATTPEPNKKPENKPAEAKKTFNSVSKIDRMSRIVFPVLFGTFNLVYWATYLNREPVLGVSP

[5] = target: GABA-A receptor; alpha-6/beta-3/gamma-2 (Homo sapiens, UniProt P18507+P28472+Q16445); assay: Binding affinity against Gamma-aminobutyric acid A receptor alpha-6-beta-3-gamma-2
Outline: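 Cells scraped into PBS, spun at 3000g, resuspended in 10 mM KH₂PO₄/100 mM KCl pH 7.4. Nonspecific binding with 10⁻⁵ M diazepam; 1 h to equilibrium at 4 °C; filtration, ice-cold buffer wash, scintillation counting.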

[6] = target: T4, GABA-A receptor; alpha-1/beta-3/gamma-2 (Homo sapiens, UniProt P14867+P18507+P28472); assay: Binding affinity against alpha-1-beta-3-gamma-2 GABAA/BzR receptor subtype.
T4 sequence (P14867 whole entry): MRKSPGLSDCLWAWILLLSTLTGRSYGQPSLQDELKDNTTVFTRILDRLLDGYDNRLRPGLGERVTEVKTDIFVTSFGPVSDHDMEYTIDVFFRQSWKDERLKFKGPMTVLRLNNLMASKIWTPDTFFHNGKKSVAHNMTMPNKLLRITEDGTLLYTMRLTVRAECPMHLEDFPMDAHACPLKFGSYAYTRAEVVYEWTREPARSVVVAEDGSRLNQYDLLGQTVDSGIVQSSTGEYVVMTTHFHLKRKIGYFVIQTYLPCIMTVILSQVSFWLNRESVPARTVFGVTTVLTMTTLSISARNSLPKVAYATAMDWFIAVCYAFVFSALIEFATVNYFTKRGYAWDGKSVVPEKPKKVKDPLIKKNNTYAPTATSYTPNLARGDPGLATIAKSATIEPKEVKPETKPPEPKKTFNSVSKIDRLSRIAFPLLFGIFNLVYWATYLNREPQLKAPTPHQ
T4 sequence (P18507 whole entry): T1 sequence (P18507 whole entry)
T4 sequence (P28472 whole entry): T1 sequence (P28472 whole entry)

Chain of GABA-A receptor; alpha-6/beta-3/gamma-2 (Q16445 whole entry, one chain of several): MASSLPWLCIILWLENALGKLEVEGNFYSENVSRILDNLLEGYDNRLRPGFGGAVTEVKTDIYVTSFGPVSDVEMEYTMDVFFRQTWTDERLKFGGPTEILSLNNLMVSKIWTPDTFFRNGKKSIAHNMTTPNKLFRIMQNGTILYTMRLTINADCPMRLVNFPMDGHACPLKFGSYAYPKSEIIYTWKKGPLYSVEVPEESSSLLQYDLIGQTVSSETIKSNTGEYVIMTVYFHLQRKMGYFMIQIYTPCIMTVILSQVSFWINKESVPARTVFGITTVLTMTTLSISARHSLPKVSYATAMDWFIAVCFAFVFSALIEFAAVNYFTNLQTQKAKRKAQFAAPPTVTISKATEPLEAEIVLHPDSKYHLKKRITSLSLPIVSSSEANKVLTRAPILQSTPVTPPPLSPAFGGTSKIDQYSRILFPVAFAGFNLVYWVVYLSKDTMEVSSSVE

SMILES	Ki [1] [nM]	Ki [2] [nM]	Ratio [3]	Ki [4] [nM]	Ki [5] [nM]	Ki [6] [nM]
C#Cc1ccc2c(c1)C(=O)N(C)Cc1c(C(=O)OC(C)(C)C)ncn1-2	18.7	0.4	67.3	26.3	5.1	26.9
CN1Cc2c(C(=O)OC(C)(C)C)ncn2-c2ccc([N+](=O)[O-])cc2C1=O	30.2	3.5	3.7	49.8	22.5	12.8
CCCCC(=O)c1ncn2c1CN(C)C(=O)c1cc(Cl)ccc1-2	2740	166	9.6	2860	2930	1580
C#Cc1ccc2c(c1)C(=O)N1CC[C@H]1c1c(C(=O)OCC)ncn1-2	10	0.37	57	12	42	21
CCOC(=O)c1ncn2c1CN(C)C(=O)c1cc(OCC)ccc1-2	16.9	1.07	12.4	36	51.5	11.2
C#Cc1ccc2c(c1)C(=O)N1CC[C@H]1c1c(-c3nc(CC)no3)ncn1-2	184	12.7	17	150	361	220
C#Cc1ccc2c(c1)C(=O)N1CCC[C@@H]1c1c(C(=O)OCC)ncn1-2	102	7.2	39	318	61	283
CN1Cc2c(C(=O)OCC3CC3)ncn2-c2ccc(Cl)cc2C1=O	42.5	9.8	1.7	48.2	168	16.4
CCOC(=O)c1ncn2c1CN(C)C(=O)c1cc(C#N)ccc1-2	19	6	1.67	45	> 1000	10
CCOC(=O)c1ncn2c1[C@@H]1CCCN1C(=O)c1cc(C#C[Si](C)(C)C)ccc1-2	79	4	50	124	340	200
CN1Cc2c(CCl)ncn2-c2ccc(Cl)cc2C1=O	> 300	28.5	> 10.5	> 300	> 300	> 300
CCOC(=O)c1ncn2c1CN(C)C(=O)c1cc(CC)ccc1-2	26.1	1.5	13.6	27	176	20.4
C#Cc1ccc2c(c1)C(=O)N1CCC[C@H]1c1c(C(=O)OCC)ncn1-2	27	1.3	45	44	126	59
C#Cc1ccc2c(c1)C(=O)N1CCC[C@H]1c1c(-c3nc(C)no3)ncn1-2	91	3.7	24	70	301	89
CC(C)N(Cc1ncn2c1CN(C)C(=O)c1cc(Cl)ccc1-2)C(C)C	6270	1350	3.2	12600	8600	4200
CC#Cc1ccc2c(c1)C(=O)N(C)Cc1c(C(=O)OCC)ncn1-2	16.5	1.68	6	22.2	> 100	10.1
CCc1ncn2c1CN(C)C(=O)c1cc(Cl)ccc1-2	1130	182	2.2	1530	3650	408
CN1Cc2c(C(=O)OC(C)(C)C)ncn2-c2ccc(I)cc2C1=O	10.9	0.38	25.5	11.2	4.6	9.7
C#Cc1ccc2c(c1)C(=O)N(C)Cc1c(C(=O)OCC)ncn1-2	25.8	0.49	58	21.4	28.8	28.4
CCOC(=O)c1ncn2c1[C@@H]1CCN1C(=O)c1cc(C#C[Si](C)(C)C)ccc1-2	48	2.6	32	60	180	83
COCc1ncn2c1CN(C)C(=O)c1cc(Cl)ccc1-2	> 300	38.8	> 7.7	> 300	> 300	> 300
CN1Cc2c(C(=O)OC(C)(C)C)ncn2-c2ccc(C#C[Si](C)(C)C)cc2C1=O	255	2.61	75.5	143	58.6	197
CCOCc1ncn2c1CN(C)C(=O)c1cc(Cl)ccc1-2	> 300	82.7	> 3.6	> 300	> 300	> 300
CN1Cc2c(C(=O)OC(C)(C)C)ncn2-c2ccc(C#CC[Si](C)(C)C)cc2C1=O	337	23	12	387	301	275
